Data taken from article PMC8842743 (Journal of Alzheimer's Disease Reports, 2022).

Assays:
[1] = Brain homogenate protein binding; type: in vitro ADME, mouse; conditions: equilibrium dialysis
How it was run: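 Fraction unbound was determined in vitro by equilibrium dialysis of mouse brain homogenate or dog plasma. Unbound concentrations were derived by multiplying the total measured concentrations by this fraction unbound.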

healthy subjects = experiment: Clinical safety: adverse events, ECG, laboratory tests; type: in vivo, human

COc1cnc(C(=O)Nc2ccc(F)c([C@]34CN(c5ncc(F)cn5)C[C@H]3CSC(N)=N4)c2)cn1 [LY3202626]
0 (0): Constipation: number of adverse events (number of subjects) (healthy subjects; multiple doses 1 mg, N = 9) | Dizziness: number of adverse events (number of subjects) (healthy subjects; multiple doses 1 mg, N = 9) | Feces discoloured: number of adverse events (number of subjects) (healthy subjects; multiple doses 1 mg, N = 9) | Headache: number of adverse events (number of subjects) (healthy subjects; multiple doses 1 mg, N = 9) | Memory impairment: number of adverse events (number of subjects) (healthy subjects; multiple doses 1 mg, N = 9) | Postural orthostatic tachycardia syndrome: number of adverse events (number of subjects) (healthy subjects; multiple doses 1 mg, N = 9) | Sunburn: number of adverse events (number of subjects) (healthy subjects; multiple doses 1 mg, N = 9) | Abnormal dreams: number of adverse events (number of subjects) (healthy subjects; multiple doses 6 mg, N = 9) | Burning sensation: number of adverse events (number of subjects) (healthy subjects; multiple doses 6 mg, N = 9) | Dizziness: number of adverse events (number of subjects) (healthy subjects; multiple doses 6 mg, N = 9) | Dysgeusia: number of adverse events (number of subjects) (healthy subjects; multiple doses 6 mg, N = 9) | Headache: number of adverse events (number of subjects) (healthy subjects; multiple doses 6 mg, N = 9) | Memory impairment: number of adverse events (number of subjects) (healthy subjects; multiple doses 6 mg, N = 9) | Nightmare: number of adverse events (number of subjects) (healthy subjects; multiple doses 6 mg, N = 9) | Post-lumbar puncture syndrome: number of adverse events (number of subjects) (healthy subjects; multiple doses 6 mg, N = 9) | Postural orthostatic tachycardia syndrome: number of adverse events (number of subjects) (healthy subjects; multiple doses 6 mg, N = 9) | Sunburn: number of adverse events (number of subjects) (healthy subjects; multiple doses 6 mg, N = 9) | Abnormal dreams: number of adverse events (number of subjects) (healthy subjects; multiple doses 26 mg, n = 9) | Burning sensation: number of adverse events (number of subjects) (healthy subjects; multiple doses 26 mg, n = 9) | Constipation: number of adverse events (number of subjects) (healthy subjects; multiple doses 26 mg, n = 9) | Dysgeusia: number of adverse events (number of subjects) (healthy subjects; multiple doses 26 mg, n = 9) | Headache: number of adverse events (number of subjects) (healthy subjects; multiple doses 26 mg, n = 9) | Nightmare: number of adverse events (number of subjects) (healthy subjects; multiple doses 26 mg, n = 9) | Post-lumbar puncture syndrome: number of adverse events (number of subjects) (healthy subjects; multiple doses 26 mg, n = 9) | Sunburn: number of adverse events (number of subjects) (healthy subjects; multiple doses 26 mg, n = 9)
9 (9): Feces discoloured: number of adverse events (number of subjects) (healthy subjects; multiple doses 26 mg, n = 9)
generally well tolerated: tolerability (healthy subjects; Phase 1 study)
no clinically significant changes: electrocardiograms (including QTc interval), ophthalmologic examinations, alertness and attention (healthy subjects; healthy subjects, Phase 1)
0.026: free fraction in brain homogenate [1]
no clinically significant findings: clinical laboratory tests, including liver functions tests (healthy subjects; healthy subjects, Phase 1)
1 (1): Abnormal dreams: number of adverse events (number of subjects) (healthy subjects; multiple doses 1 mg, N = 9) | Burning sensation: number of adverse events (number of subjects) (healthy subjects; multiple doses 1 mg, N = 9) | Dysgeusia: number of adverse events (number of subjects) (healthy subjects; multiple doses 1 mg, N = 9) | Nightmare: number of adverse events (number of subjects) (healthy subjects; multiple doses 1 mg, N = 9) | Post-lumbar puncture syndrome: number of adverse events (number of subjects) (healthy subjects; multiple doses 1 mg, N = 9) | Constipation: number of adverse events (number of subjects) (healthy subjects; multiple doses 6 mg, N = 9) | Memory impairment: number of adverse events (number of subjects) (healthy subjects; multiple doses 26 mg, n = 9) | Postural orthostatic tachycardia syndrome: number of adverse events (number of subjects) (healthy subjects; multiple doses 26 mg, n = 9)
no serious adverse events: serious adverse events (healthy subjects; up to a single dose of 45 mg or multiple doses of 26 mg)
2 (2): Feces discoloured: number of adverse events (number of subjects) (healthy subjects; multiple doses 6 mg, N = 9) | Dizziness: number of adverse events (number of subjects) (healthy subjects; multiple doses 26 mg, n = 9)
